From ChEMBL document CHEMBL1139262, “Design, synthesis, and evaluation of 5-sulfamoyl benzimidazole derivatives as novel angiotensin II receptor antagonists” (Bioorg Med Chem, 2008) come the findings set out here.

Test [1] concerns the target T1, Type-1 angiotensin II receptor A (Rattus norvegicus) (UniProt P25095).
T1 sequence (whole entry): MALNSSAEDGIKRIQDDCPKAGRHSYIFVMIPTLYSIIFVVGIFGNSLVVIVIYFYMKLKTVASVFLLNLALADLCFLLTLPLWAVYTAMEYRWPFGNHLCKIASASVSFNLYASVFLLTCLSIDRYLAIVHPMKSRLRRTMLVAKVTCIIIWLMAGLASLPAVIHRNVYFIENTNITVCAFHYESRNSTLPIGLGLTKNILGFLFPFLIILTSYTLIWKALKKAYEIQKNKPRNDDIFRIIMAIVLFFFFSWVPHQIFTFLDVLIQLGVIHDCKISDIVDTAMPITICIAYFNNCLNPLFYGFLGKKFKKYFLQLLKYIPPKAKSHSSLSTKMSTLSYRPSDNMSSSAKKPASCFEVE
The test is described as follows: (§1) Antagonist activity at AT1 receptor in rat aortic rings. In kind it is functional. The essentials:
(§2)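 Isolated rat aortic ring in 10 ml bath of Krebs–Henseleit at 37 °C, pH 7.4, oxygenated, under 1 g tension. Ang II cumulative curve in 0.5-log steps (1 × 10−10 to 1 × 10−5), repeated after 15 min antagonist exposure at 1, 3 or 10 nmol. Response taken as % of maximal Ang II tension.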

Test [2] addresses T2, Type-1 angiotensin II receptor A (Rattus norvegicus, UniProt P25095).
T2 sequence (P25095 whole entry): T1 sequence (whole entry)
Described as §1. It counts as functional. The note with it: read-out: pA2 (converted). Put shortly: as §2

Test [3] deals with Rattus norvegicus. The test can be described thus: Antihypertensive effect in desoxycortisone acetate-induced hypertensive rat assessed as maximum decrease in mean arterial blood pressure at 3 mg/kg, ip after 6 hrs. It counts as functional, Artery. The note with it: route intraperitoneal. Put shortly: (§3)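 Hypertension induced by uninephrectomy plus DOCA 40 mg kg−1 sc twice weekly for up to six weeks, with 1.0% NaCl and 0.2% KCl in drinking water; sham rats got tap water. Compound given ip, and mean arterial blood pressure measured 6 h after dosing. Activity expressed as fall in MABP.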

In test [4] the test system is Rattus norvegicus. The test is described as follows: Antihypertensive effect in desoxycortisone acetate-induced hypertensive rat assessed as maximum decrease in mean arterial blood pressure at 5 mg/kg, ip after 6 hrs. The note with it: route intraperitoneal. It counts as functional, Artery. Put shortly:
as §3

Molecules are shown by their SMILES.

As to `CCCCc1nc2cc(S(N)(=O)=O)ccc2n1Cc1ccc(-c2ccccc2C(=O)O)cc1`, the pA10 in test [1] came to 6.1. Also, in test [2], the Kb was 200 nM. The Activity in the test with Rattus norvegicus [3] is on record as 51.4 mmHg.

In test [1], `CCCCc1nc2cc(S(=O)(=O)NC)ccc2n1Cc1ccc(-c2ccccc2C(=O)O)cc1` yielded a pA10 of 6.3. Further, in test [2], the Kb was 126 nM. Also, the Activity in the test on Rattus norvegicus [3] stood at 52.5 mmHg.

With `CCCCc1nc2cc(S(=O)(=O)NCCC)ccc2n1Cc1ccc(-c2ccccc2C(=O)O)cc1`, the pA10 in test [1] stood at 6.4. The Kb in test [2] is 79.4 nM. For the same compound, the Activity with Rattus norvegicus [3] stood at 50.2 mmHg.

Turning to `CCCCc1nc2ccccc2n1Cc1ccc(-c2ccccc2C(=O)O)cc1`, in test [1], the pA10 was determined as 6.7. In test [2], the Kb is 3.16 nM.

In test [1], `CCCCc1nc2cc(S(=O)(=O)O)ccc2n1Cc1ccc(-c2ccccc2C(=O)O)cc1` had a pA10 of 5.8. Besides, the Kb in test [2] is 251 nM. Further, the Activity in the test with Rattus norvegicus [3] is recorded as 44.7 mmHg.

The compound `CCCCNS(=O)(=O)c1ccc2c(c1)nc(CCCC)n2Cc1ccc(-c2ccccc2C(=O)O)cc1` returned a pA10 in test [1] of 6.2. The Kb in test [2] is 100 nM. Also, the Activity in the test with Rattus norvegicus [3] is on record as 47.6 mmHg.

In test [1], `CCOc1nc2cccc(C(=O)O)c2n1Cc1ccc(-c2ccccc2-c2nnn[nH]2)cc1` came in with a pA10 of 6.7. Also, in test [2], the Kb is 3.16 nM. Further, in the test on Rattus norvegicus [4], the Activity turned out to be 56.2 mmHg.

As to `CCCCc1nc2cc(S(=O)(=O)NC(C)C)ccc2n1Cc1ccc(-c2ccccc2C(=O)O)cc1`, the pA10 in test [1] is 6.3. In addition, the Kb in test [2] was 63.1 nM. Also, the Activity in the test with Rattus norvegicus [3] is given as 51.7 mmHg.

On to `CCCCc1nc2cc(S(=O)(=O)NC3CCCCC3)ccc2n1Cc1ccc(-c2ccccc2C(=O)O)cc1`, for which the pA10 in test [1] is 5.7. Moreover, the Kb in test [2] was 12.6 nM. Also, in the test with Rattus norvegicus [3], the Activity was 64.4 mmHg.

In turn, `CCCCc1nc(Cl)c(CO)n1Cc1ccc(-c2ccccc2-c2nnn[nH]2)cc1` [LOSARTAN] showed a pA10 in test [1] of 7.1. In addition, the Activity with Rattus norvegicus [4] came out at 58.3 mmHg.

Regarding `CCCCc1nc2cc(S(=O)(=O)NCC)ccc2n1Cc1ccc(-c2ccccc2C(=O)O)cc1`, the pA10 in test [1] was found to be 6.2. Moreover, in test [2], the Kb was 79.4 nM. Also, the Activity with Rattus norvegicus [3] is on record as 49.9 mmHg.

Turning to `CCCCc1nc2cc(S(=O)(=O)NC(C)(C)C)ccc2n1Cc1ccc(-c2ccccc2C(=O)O)cc1`, in test [1], the pA10 turned out to be 5.4. Moreover, in test [2], the Kb was 3.98 nM. Besides, the Activity in the test with Rattus norvegicus [3] came to 62.4 mmHg.
